A short description of assay [1]: reducers of endogenous Her2 protein level, primary screen, SKBR3 breast tumor cells, AlphaScreen, ATP viability (AID 461;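 active = Her2 level under about 52% in both replicate screens, with viability over 70% of control, limit read from the data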;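 as to Her2 level: lower value means less Her2 protein in the cells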;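 as to viability: percent of carrier control wells set as 100% viability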). The conditions noted are these: 18-24 h, measured here: SKBR3 viability, ATP luminescence, at 10 µM. Background: Bead proximity is the source of the signal in Alpha formats.
Assay [2] concerns the target Receptor tyrosine-protein kinase erbB-2 (Homo sapiens) (UniProt P04626). Described as above. Conditions: 18-24 h, at 10 µM, stronger effect = lower value.
The nature of assay [3]: SK-BR-3 cell growth inhibitors, pilot screen, 24 h, human (AID 572;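 active = viability at or below 10% of carrier control in both of two separate runs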;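 also: compound exposure lasted between 18 and 24 h rather than exactly 24 h; 100% = carrier-treated control wells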). The conditions noted are these: SK-BR-3 viability, CellTiter-Glo luminescence, at 10 µM, stronger effect = lower value. (In general: In ATP-based viability assays light output follows the ATP content of the culture.)
Assay [4] is described as follows: HUVEC growth inhibition – cell-based, human, primary screen (AID 575;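 active = viability at or below 30% in both replicate assays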;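 also: 100% = median of untreated cell wells with 0.1% DMSO on each plate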). The conditions noted are these: HUVEC proliferation, CellTiter-Glo luminescence, 72 h; at 10 µM; stronger effect = lower value. In outline:
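Material: primary human umbilical vein endothelial cells / Schedule: 72 h exposure, 37 °C, 5% CO2, 30 min RT equilibration / Signal: ATP-based CellTiter-Glo luminescent read / Read-out basis: percent of median DMSO-control luminescence / Control set: 32 DMSO-only cell-control wells (high), 32 MePR drug-control wells (low) per plate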

Assay [5] in a line: growth inhibitors of H69AR lung tumor, primary screen, human, duplicate replicates (AID 580;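 active = viability at or under a set limit in both replicates, limit being median viability minus 3 SD, cut at about 48% in these data, passing the limit was not always enough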;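 also: 100% = mean luminescence of untreated wells and 0% = no signal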). The conditions noted are these: H69AR lung tumor cells viability, ATP luminescence, 72 h; at 10 µM; stronger effect = lower value.
Assay [6] is described as follows: reversal of MRP1-mediated doxorubicin resistance, pilot screen, H69AR cells, doxorubicin co-treatment (AID 601). The conditions noted are these: CellTiter-Glo, 72 h, at 10 µM; for differential viability (reversal): stronger effect = higher value.
[7] abbreviates: H69AR cells + 2 uM doxorubicin, measured here: viability with 2 uM doxorubicin, stronger effect = lower value.
Where [8] appears, read: H69AR cells, compound alone cytotoxicity.

Molecules are shown by their SMILES. Calls of active or inactive are those of the source.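 The calls were made as follows, unless noted: active = viability loss from added drug above about 55%, and viability with drug at most 40%, in both replicates (limit read from the data, passing the limit was not always enough); inconclusive = both conditions met in only one replicate; inactive = neither replicate meets both conditions.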

Sequence of Receptor tyrosine-protein kinase erbB-2 (Homo sapiens) (P04626 whole entry, looked up): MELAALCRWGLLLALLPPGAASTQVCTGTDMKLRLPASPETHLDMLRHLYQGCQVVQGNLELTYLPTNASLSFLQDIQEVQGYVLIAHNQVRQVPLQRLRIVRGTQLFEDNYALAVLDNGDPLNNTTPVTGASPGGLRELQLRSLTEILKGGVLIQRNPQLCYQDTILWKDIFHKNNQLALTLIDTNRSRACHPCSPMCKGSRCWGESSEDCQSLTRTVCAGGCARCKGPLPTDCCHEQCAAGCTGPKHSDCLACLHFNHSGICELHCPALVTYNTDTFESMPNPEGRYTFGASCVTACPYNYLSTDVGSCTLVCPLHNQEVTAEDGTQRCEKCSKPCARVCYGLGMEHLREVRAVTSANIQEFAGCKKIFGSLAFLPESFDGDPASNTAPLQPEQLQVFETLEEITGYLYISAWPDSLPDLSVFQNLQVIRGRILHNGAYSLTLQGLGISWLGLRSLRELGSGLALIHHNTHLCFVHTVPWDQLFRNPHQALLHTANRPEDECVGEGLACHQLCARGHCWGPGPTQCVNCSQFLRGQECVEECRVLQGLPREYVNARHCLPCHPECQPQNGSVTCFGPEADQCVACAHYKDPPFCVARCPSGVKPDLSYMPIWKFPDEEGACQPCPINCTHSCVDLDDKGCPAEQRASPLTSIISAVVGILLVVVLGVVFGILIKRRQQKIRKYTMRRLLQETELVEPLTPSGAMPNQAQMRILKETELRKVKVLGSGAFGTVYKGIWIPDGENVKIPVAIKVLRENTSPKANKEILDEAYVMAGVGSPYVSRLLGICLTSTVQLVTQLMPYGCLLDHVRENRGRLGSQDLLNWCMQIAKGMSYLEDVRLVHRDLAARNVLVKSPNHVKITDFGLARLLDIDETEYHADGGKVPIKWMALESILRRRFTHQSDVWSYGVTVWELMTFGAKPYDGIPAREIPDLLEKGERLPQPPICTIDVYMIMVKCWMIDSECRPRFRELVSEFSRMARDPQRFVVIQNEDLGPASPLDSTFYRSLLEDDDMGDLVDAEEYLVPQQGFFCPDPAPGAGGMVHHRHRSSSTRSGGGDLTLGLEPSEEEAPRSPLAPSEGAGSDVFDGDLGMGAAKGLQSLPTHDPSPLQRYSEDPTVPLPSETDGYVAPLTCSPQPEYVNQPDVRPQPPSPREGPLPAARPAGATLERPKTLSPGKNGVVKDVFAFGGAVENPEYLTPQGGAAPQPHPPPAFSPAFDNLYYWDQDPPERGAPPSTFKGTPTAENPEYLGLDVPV

`CCCCOc1ccc(CC(=O)NO)cc1`: the viability was 122% in assay [1]; 122% (inactive) in assay [3]; 97% (inactive) in assay [4]; 54.2% (inactive) in assay [5]; 54.3% in assay [6] (setting [7]); 54.2% in assay [6] (setting [8]). Further, in assay [2], the Her2 level was 98.5% (inactive). Also, in assay [6] (H69AR cells + 2 uM doxorubicin), the differential viability (reversal) is -0.05% (inactive).

`Cc1cccc(Nc2ccccc2C(=O)O)c1C`: the viability in assay [1] is 85%; in assay [3] it was 85% (inactive); in assay [4], 65.7% (inactive); in assay [5], 99.4% (inactive); in assay [6] (setting [7]), 103%; in assay [6] (setting [8]) it was 99.4%. Also, the Her2 level in assay [2] is 105% (inactive). The differential viability (reversal) in assay [6] (H69AR cells + 2 uM doxorubicin) is -3.9% (inactive).

`CC(COc1ccccc1)NC(C)C(O)c1ccc(O)cc1` (stereo not drawn): the viability in assay [1] was 97%; in assay [3], 97% (inactive); in assay [4], 88.5% (inactive); in assay [5] it was 88.6% (inactive); in assay [6] (setting [7]) it was 106%; in assay [6] (setting [8]) it was 88.6%. In addition, the Her2 level in assay [2] was 105% (inactive). In assay [6] (H69AR cells + 2 uM doxorubicin), the differential viability (reversal) was -17.2% (inactive).

As to `CC(C)CCNC(=O)[C@H](CC(C)C)NC(=O)[C@H]1O[C@@H]1C(=O)O`, the viability in assay [1] was 104%; in assay [3] it was 104% (inactive); in assay [4], 95.9% (inactive); in assay [5], 100% (inactive); in assay [6] (setting [7]) it was 94.5%; in assay [6] (setting [8]), 100%. Besides, the Her2 level in assay [2] is 112% (inactive). Further, the differential viability (reversal) in assay [6] (H69AR cells + 2 uM doxorubicin) was 5.67% (inactive).

`OC(CCN1CCCCC1)(c1ccccc1)C1CCCCC1` (stereo not drawn): the viability in assay [1] was 69.5%; in assay [3], 69.5% (inactive); in assay [4], 84.9% (inactive); in assay [5], 92.2% (inactive); in assay [6] (setting [7]), 92.9%; in assay [6] (setting [8]), 92.2%. The Her2 level in assay [2] was 99.5% (inactive). The differential viability (reversal) in assay [6] (H69AR cells + 2 uM doxorubicin) was -0.69% (inactive).

For the molecule `CN(C)CCOc1ccccc1Cc1ccccc1`, the viability in assay [1] was 88.5%; in assay [3], 88.5% (inactive); in assay [4], 107% (inactive); in assay [5] it was 100% (inactive); in assay [6] (setting [7]), 89.5%; in assay [6] (setting [8]), 100%. Also, the Her2 level in assay [2] is 95.5% (inactive). In addition, the differential viability (reversal) in assay [6] (H69AR cells + 2 uM doxorubicin) is 11% (inactive).

With `CC1(C)S[C@@H]2[C@H](NC(=O)Cc3ccccc3)C(=O)N2[C@H]1C(=O)O`, the viability in assay [1] is 94.5%; in assay [3], 94.5% (inactive); in assay [4] it was 95.4% (inactive); in assay [5] it was 109% (inactive); in assay [6] (setting [7]) it was 95.6%; in assay [6] (setting [8]) it was 109%. Further, the Her2 level in assay [2] was 94.5% (inactive). The differential viability (reversal) in assay [6] (H69AR cells + 2 uM doxorubicin) was 13.5% (inactive).

For `Nc1ccc(S(=O)(=O)NC(=O)c2ccccc2)cc1`, the viability in assay [1] is 104%; in assay [3], 104% (inactive); in assay [4] it was 90% (inactive); in assay [5], 98.5% (inactive); in assay [6] (setting [7]), 92.4%; in assay [6] (setting [8]), 98.5%. Further, the Her2 level in assay [2] was 100% (inactive). The differential viability (reversal) in assay [6] (H69AR cells + 2 uM doxorubicin) was 6.16% (inactive).

As for `Cc1nnc(SCC2=C(C(=O)O)N3C(=O)[C@@H](NC(=O)Cn4cnnn4)[C@H]3SC2)s1`, the viability in assay [1] is 88.5%; in assay [3] it was 88.5% (inactive); in assay [4], 105% (inactive); in assay [5], 101% (inactive); in assay [6] (setting [7]), 98.7%; in assay [6] (setting [8]), 101%. In assay [2], the Her2 level is 99.5% (inactive). In addition, the differential viability (reversal) in assay [6] (H69AR cells + 2 uM doxorubicin) was 1.93% (inactive).

Turning to `Cc1cn([C@H]2C=C[C@@H](CO)O2)c(=O)[nH]c1=O`, the viability was 94% in assay [1]; 94% (inactive) in assay [3]; 104% (inactive) in assay [4]; 109% (inactive) in assay [5]; 86.2% in assay [6] (setting [7]); 109% in assay [6] (setting [8]). For the same molecule, the Her2 level in assay [2] is 94.5% (inactive). The differential viability (reversal) in assay [6] (H69AR cells + 2 uM doxorubicin) is 22.8% (inactive).

Consider `COc1ccc(CN(CCN(C)C)c2ccccn2)cc1`, for which the viability is 91% in assay [1]; 91% (inactive) in assay [3]; 97.4% (inactive) in assay [4]; 93.9% (inactive) in assay [5]; 74.4% in assay [6] (setting [7]); 93.9% in assay [6] (setting [8]). Besides, the Her2 level in assay [2] is 104% (inactive). The differential viability (reversal) in assay [6] (H69AR cells + 2 uM doxorubicin) is 19.5% (inactive).

Broadly, the viability is a read-out of living cells in per cent, often relative to untreated cells.
